Source: ChEMBL document CHEMBL1125131, “Long-acting dihydropyridine calcium antagonists. 4. Synthesis and structure-activity relationships for a series of basic and nonbasic derivatives of 2-[(2-aminoethoxy)methyl]-1,4-dihydropyridine calcium antagonists” (J Med Chem, 1990)

What was measured:
Cavia porcellus = species: Cavia porcellus; assay: Negative logarithm of the concentration required to depress contraction in the Langendorff perfused guinea pig heart by 25%; assay type: functional
[1] = Selectivity index, inhibition of [Ca2+] induced contraction of K+ depolarized rat aorta (IC50) to inhibition of contraction of guinea pig heart (IC25); assay type: functional, Cavia porcellus
Rattus norvegicus = species: Rattus norvegicus; assay: Concentration required to block [Ca2+] induced contraction of K+ depolarized rat aorta by 50%; assay type: functional
Canis familiaris [2] = species: Canis familiaris; assay: Duration of time taken for the compound for % decrease in coronary vasodilator activity; assay type: functional, Canis lupus familiaris
Summary of the method: (§1)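 Anesthetized beagle dogs were catheterized to record blood pressure and left ventricular pressure and to give compound intravenously, as one single dose for duration of action. Coronary blood flow was measured by hydrogen clearance with platinum electrodes in the coronary sinus and femoral artery, and cardiac output by thermodilution. Coronary vascular resistance was derived from these measurements.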

Canis familiaris [3] = assay: The compound was tested for % decrease in coronary vasodilator activity in anesthetized dogs following intravenous administration; assay type: functional, Canis lupus familiaris; summary of the method: as §1
Canis familiaris [4] = species: Canis familiaris; assay: Duration of time taken for percent decrease in coronary vasodilator activity; assay type: functional, Canis lupus familiaris; summary of the method: as §1
Canis familiaris [5] = assay: Percent decrease in coronary vasodilator activity in anesthetized dogs following intravenous administration was determined; assay type: functional, Canis lupus familiaris; summary of the method: as §1
[6] = Volume of distribution in dog after intravenous administration; assay type: ADME, organism-based, Canis lupus familiaris; conditions: in vivo, read-out: Volume of distribution
[7] = Plasma clearance in dogs after intravenous administration; assay type: ADME, organism-based, Canis lupus familiaris; conditions: dog
[8] = Plasma half-life in dog after intravenous administration; assay type: ADME, organism-based, Canis lupus familiaris

| SMILES | IC50 (Rattus norvegicus) | Vd [6] | clearance [7] | half-life [8] | pIC25 (Cavia porcellus) | Selectivity index [1] | Duration of action (Canis familiaris [2]) | Decrease (Canis familiaris [3]) | Duration of action (Canis familiaris [4]) | Decrease (Canis familiaris [5]) |
| --- | --- | --- | --- | --- | --- | --- | --- | --- | --- | --- |
| CCO/C(O)=C1\C(COCCNC(=O)c2cccnc2)=NC(C)=C(C(=O)OC)C1c1ccccc1Cl (stereo not given) | 15.8 nM |  |  |  | 7.6 | 1.6 |  |  |  |  |
| CCO/C(O)=C1\C(COCCN(C)/C(=N/C)NC#N)=NC(C)=C(C(=O)OC)C1c1ccccc1Cl (stereo not given) | 25.1 nM |  |  |  | 6.6 | 10 |  |  |  |  |
| CCO/C(O)=C1\C(COCCNCC(=O)NCCN)=NC(C)=C(C(=O)OC)C1c1ccccc1Cl (stereo not given) | 100 nM |  |  |  | 7 | 1 |  |  |  |  |
| CCO/C(O)=C1\C(COCC/N=C(\NC#N)NCCN(C)C)=NC(C)=C(C(=O)OC)C1c1ccccc1Cl (stereo not given) | 50.1 nM |  |  |  | 6.8 | 3 |  |  |  |  |
| CCO/C(O)=C1\C(COCCNC(=O)c2cnccn2)=NC(C)=C(C(=O)OC)C1c1ccccc1Cl (stereo not given) | 39.8 nM |  |  |  | 7.5 | 0.8 |  |  |  |  |
| CCO/C(O)=C1\C(COCCNC(C)=O)=NC(C)=C(C(=O)OC)C1c1ccccc1Cl (stereo not given) | 15.8 nM |  |  |  | 7.6 | 1.6 |  |  |  |  |
| CCO/C(O)=C1\C(COCCNCC(=O)NC)=NC(C)=C(C(=O)OC)C1c1ccccc1Cl (stereo not given) | 25.1 nM |  |  |  | 6.9 | 5 |  |  |  |  |
| CCO/C(O)=C1\C(COCCNC(=O)Nc2ccnc(O)n2)=NC(C)=C(C(=O)OC)C1c1ccccc1Cl (stereo not given) | 158 nM |  |  |  | 7.7 | 0.1 |  |  |  |  |
| CCO/C(O)=C1\C(COCCNC(=O)NCCN)=NC(C)=C(C(=O)OC)C1c1ccccc1Cl.O=C(O)/C=C\C(=O)O (stereo not given) | 50.1 nM |  |  |  | 7.1 | 1.6 |  |  |  |  |
| CCO/C(O)=C1\C(COCCN(C)C(=O)NC)=NC(C)=C(C(=O)OC)C1c1ccccc1Cl (stereo not given) | 20 nM |  |  |  | 7 | 5 |  |  | 15 min | 68% |
| CCO/C(O)=C1\C(COCCN(CC(N)=O)CC(N)=O)=NC(C)=C(C(=O)OC)C1c1ccccc1Cl (stereo not given) | 63.1 nM |  |  |  | 6 | 16 |  |  |  |  |
| CCO/C(O)=C1\C(COCCNC(=O)NCCN2CCNC2=O)=NC(C)=C(C(=O)OC)C1c1ccccc1Cl (stereo not given) | 15.8 nM |  |  |  | 6.2 | 40 |  |  |  |  |
| CCO/C(O)=C1\C(COCCNC(=O)NCC(N)=O)=NC(C)=C(C(=O)OC)C1c1ccccc1Cl (stereo not given) | 20 nM |  |  |  | 6.4 | 20 |  |  |  |  |
| CCO/C(O)=C1\C(COCCN(C)S(N)(=O)=O)=NC(C)=C(C(=O)OC)C1c1ccccc1Cl (stereo not given) | 25.1 nM |  |  |  | 6.7 | 8 |  |  |  |  |
| COC(=O)C1=C(C)NC(C)=C(C(=O)OC)C1c1ccccc1[N+](=O)[O-] [NIFEDIPINE] |  |  |  |  | 7.5 |  | 36 min | 77% |  |  |

Now from value to compound, other results behind:

| IC50 (Rattus norvegicus) | Vd [6] | clearance [7] | half-life [8] | SMILES | pIC25 (Cavia porcellus) | Selectivity index [1] | Duration of action (Canis familiaris [2]) | Decrease (Canis familiaris [3]) | Duration of action (Canis familiaris [4]) | Decrease (Canis familiaris [5]) |
| --- | --- | --- | --- | --- | --- | --- | --- | --- | --- | --- |
| 7.94 nM |  |  |  | CCO/C(O)=C1\C(COCCNS(N)(=O)=O)=NC(C)=C(C(=O)OC)C1c1ccccc1Cl (stereo not given) | 7.1 | 10 |  |  |  |  |
| 6.31 nM |  |  |  | CCO/C(O)=C1\C(COCCNC(=O)c2ccc(O)nc2)=NC(C)=C(C(=O)OC)C1c1ccccc1Cl (stereo not given) | 7 | 16 |  |  |  |  |
| 5.01 nM |  |  |  | CCO/C(O)=C1\C(COCCNCC(=O)NCCOC)=NC(C)=C(C(=O)OC)C1c1ccccc1Cl (stereo not given) | 7.5 | 6 |  |  |  |  |
| 3.16 nM |  |  |  | CCO/C(O)=C1\C(COCCNC(C)(C)C(N)=O)=NC(C)=C(C(=O)OC)C1c1ccccc1Cl (stereo not given) | 7.6 | 8 | 210 min | 85% |  |  |
| 10 nM |  |  |  | CCOC(=O)CNC(=O)NCCOCC1=C(C(=O)OCC)C(c2ccccc2Cl)/C(=C(\O)OC)C(C)=N1 (stereo not given) | 7 | 10 | 15 min | 61% |  |  |
| 10 nM |  |  |  | CCO/C(O)=C1\C(COCCNC(C)C(N)=O)=NC(C)=C(C(=O)OC)C1c1ccccc1Cl (stereo not given) | 7.2 | 6 | 150 min | 73% |  |  |
| 3.16 nM |  |  |  | CCO/C(O)=C1\C(COCCNC(=O)NC)=NC(C)=C(C(=O)OC)C1c1ccccc1Cl (stereo not given) | 7.6 | 13 |  |  |  |  |
| 6.31 nM |  |  |  | CCO/C(O)=C1\C(COCC/N=C(/NC)NC#N)=NC(C)=C(C(=O)OC)C1c1ccccc1Cl (stereo not given) | 7.5 | 5 |  |  |  |  |
| 3.98 nM | 3 L/kg | 7 mL/min/kg | 4.7 h | CCO/C(O)=C1\C(COCCNCC(N)=O)=NC(C)=C(C(=O)OC)C1c1ccccc1Cl (stereo not given) | 7.1 | 20 | >300 min | 88% |  |  |
